According to ChEMBL document CHEMBL1240328, “Selective compounds define Hsp90 as a major inhibitor of apoptosis in small-cell lung cancer” (Nat Chem Biol, 2007):
Active and inactive are the calls of the source. The rule behind the calls is not given here.

Key:
[1] = molecular target: Heat shock protein HSP 90-beta (Homo sapiens) (UniProt P08238); assay: Inhibition of HSP90-mediated antiapoptotic activity in human SKBR3 cells assessed as induction of caspase-9 cleavage at 50 uM after 24 hrs by Western blot analysis; type: cell-based; settings: SK-BR-3
Heat shock protein HSP 90-beta (Homo sapiens), sequence (P08238 whole entry): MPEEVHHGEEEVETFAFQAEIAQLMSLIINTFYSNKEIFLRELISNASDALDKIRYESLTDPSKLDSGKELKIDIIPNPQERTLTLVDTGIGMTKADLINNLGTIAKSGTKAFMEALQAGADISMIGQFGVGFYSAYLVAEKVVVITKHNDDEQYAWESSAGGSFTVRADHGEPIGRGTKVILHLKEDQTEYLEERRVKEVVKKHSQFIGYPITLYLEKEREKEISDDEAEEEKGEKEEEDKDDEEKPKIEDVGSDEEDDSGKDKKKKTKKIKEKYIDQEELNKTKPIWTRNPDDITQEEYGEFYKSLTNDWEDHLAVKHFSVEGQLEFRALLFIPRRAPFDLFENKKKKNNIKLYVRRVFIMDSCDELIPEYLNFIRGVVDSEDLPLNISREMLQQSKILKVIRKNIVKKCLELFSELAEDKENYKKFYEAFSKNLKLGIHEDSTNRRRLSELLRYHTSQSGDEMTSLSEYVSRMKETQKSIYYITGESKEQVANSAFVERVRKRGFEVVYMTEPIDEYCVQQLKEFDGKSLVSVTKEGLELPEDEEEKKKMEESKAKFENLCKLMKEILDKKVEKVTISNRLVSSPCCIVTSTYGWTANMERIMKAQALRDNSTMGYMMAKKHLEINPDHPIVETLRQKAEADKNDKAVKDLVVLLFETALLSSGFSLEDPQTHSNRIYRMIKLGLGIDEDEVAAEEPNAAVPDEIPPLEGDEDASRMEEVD
How it was run: (§1)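 SKBr3 cells at 60–70% confluence were exposed to drug or DMSO vehicle. Lysis was in 50 mM Tris pH 7.4, 150 mM NaCl, 1% NP-40, with protein measured by BCA. Lysates of 20–100 µg were run on SDS-PAGE, blotted to nitrocellulose, probed with primary antibodies and detected with a peroxidase-conjugated secondary (1:5,000). Loading was checked with β-actin or PI(3)K p85.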

[2] = molecular target: Heat shock protein HSP 90-beta (Homo sapiens) (UniProt P08238); assay: Effect on HSP90-mediated Bcl-2 expression in human NCI-H526 cells at 25 uM after 24 hrs by Western blot analysis; type: cell-based
How it was run: (§2)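 NCI-H526 cells were exposed for 24 h to drug or DMSO vehicle. Lysates were made in 50 mM Tris pH 7.4, 150 mM NaCl, 1% NP-40 and quantified by BCA. Western blot used 20–100 µg protein per lane, with β-actin as loading control.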

[3] = molecular target: Heat shock protein HSP 90-beta (Homo sapiens) (UniProt P08238); assay: Inhibition of HSP90-mediated antiapoptotic activity in human NCI-H187 cells assessed as subG1 accumulation at 5 uM after 72 hrs by propidium iodide staining-based flow cytometry; type: cell-based
How it was run: (§3)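 SCLC cells treated for 72 h with graded doses. Mitochondrial membrane potential read by flow cytometry after JC-1 staining, with green-only emission indicating depolarization. Sub-G1 DNA content read after propidium iodide staining. CCCP used as positive control. n = 3 repeat experiments.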

[4] = molecular target: Heat shock protein HSP 90-beta (Homo sapiens) (UniProt P08238); assay: Inhibition of HSP90-mediated antiapoptotic activity in human SKBR3 cells assessed as induction of caspase-9 cleavage at 400 uM after 24 hrs by Western blot analysis; type: cell-based; settings: SK-BR-3; how it was run: as §1
NCI-H526 = assay: Inhibition of HSP70-mediated antiapoptotic activity in human NCI-H526 cells assessed as induction of caspase-3 cleavage after 24 hrs by Western blot analysis; type: cell-based
How it was run: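 NCI-H526 cells were treated for 24 h. PARP and caspase-3 cleavage were read by western blot of lysates in Tris/NaCl/NP-40 buffer. Apaf-1 complexes were immunoprecipitated with Apaf-1 antibody, using control IgG, then blotted.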

SK-BR-3 = assay: Inhibition of HSP70-mediated antiapoptotic activity in human SKBR3 cells assessed as release of Apaf-1 from chaperon complex after 24 hrs by Western blot analysis; type: cell-based
How it was run: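 SKBr3 cells were treated for 24 h. Lysates were probed by western blot for caspase-3 and PARP cleavage. Apaf-1 complexes were pulled down with Apaf-1 antibody (with control IgG) and immunoblotted.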

[5] = molecular target: Heat shock protein HSP 90-beta (Homo sapiens) (UniProt P08238); assay: Inhibition of HSP90-mediated antiapoptotic activity in human NCI-N417 cells assessed as subG1 accumulation at 2.5 uM after 72 hrs by propidium iodide staining-based flow cytometry; type: cell-based; settings: NCI-H417
How it was run: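 Asynchronously growing cells were treated with compound, stained with propidium iodide and analysed by flow cytometry. The read-out was the percentage of cells with sub-G1 DNA content.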

[6] = molecular target: Heat shock protein HSP 90-beta (Homo sapiens) (UniProt P08238); assay: Effect on HSP90-mediated survivin expression in human NCI-H526 cells at 25 uM after 24 hrs by Western blot analysis; type: cell-based; how it was run: as §2
[7] = molecular target: Heat shock protein HSP 90-beta (Homo sapiens) (UniProt P08238); assay: Inhibition of HSP90-mediated antiapoptotic activity in human NCI-H187 cells assessed as subG1 accumulation at 15 uM after 72 hrs by propidium iodide staining-based flow cytometry; type: cell-based; how it was run: as §3
[8] = molecular target: Heat shock protein HSP 90-beta (Homo sapiens) (UniProt P08238); assay: Inhibition of HSP90-mediated antiapoptotic activity in human NCI-H526 cells assessed as disruption of protein-Apaf-1 complex at 50 uM after 24 hrs by Western blot analysis; type: cell-based
How it was run: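 NCI-H526 cells treated for 24 h with vehicle or inhibitors (20 µM or 50 µM). Proteins isolated with Apaf-1-specific antibody and whole lysates analysed by western blot. n = 3.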

[9] = molecular target: Heat shock protein HSP 90-beta (Homo sapiens) (UniProt P08238); assay: Inhibition of HSP90-mediated antiapoptotic activity in human NCI-H526 cells assessed as induction of cell death at 10 uM after 72 hrs by propidium iodide staining-based flow cytometry in presence of broad-spectrum caspase inhibitor Boc-D-FMK
How it was run: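 NCI-H526 cells pretreated for 3 h with Boc-D-FMK (100 µM), then exposed to 10 µM for 72 h. Flow cytometry after JC-1 staining for mitochondrial potential and after propidium iodide staining for DNA content. n = 3.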

[10] = molecular target: Heat shock protein HSP 90-beta (Homo sapiens) (UniProt P08238); assay: Inhibition of HSP90-mediated antiapoptotic activity in human SKBR3 cells assessed as induction of cell growth arrest at 20 uM after 24 hrs by propidium iodide staining-based flow cytometry; settings: SK-BR-3
[11] = molecular target: Heat shock protein HSP 90-beta (Homo sapiens) (UniProt P08238); assay: Inhibition of HSP90-mediated antiapoptotic activity in human NCI-H526 cells assessed as induction of PARP cleavage at 10 uM after 24 hrs by Western blot analysis; type: cell-based
How it was run: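 NCI-H526 cells at 60–70% confluence were exposed to drug or DMSO for 24 h. Lysed in 50 mM Tris pH 7.4, 150 mM NaCl, 1% NP-40, with protein measured by BCA. 20–100 µg run on SDS-PAGE and blotted to nitrocellulose. Probed with cleaved-protein antibodies and peroxidase secondary at 1:5,000, with β-actin as loading control.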

[12] = molecular target: Heat shock protein HSP 90-beta (Homo sapiens) (UniProt P08238); assay: Inhibition of HSP90-mediated antiapoptotic activity in human NCI-H526 cells assessed as induction of caspase-3 cleavage at 10 uM after 72 hrs by fluorescence assay in presence of caspase-9 inhibitor Z-LEHD-FMK; type: cell-based

Activity [1]: inactive
Activity [2]: inactive
Activity [3]: inactive
Activity [4]: inactive
Activity [5]: inactive
Activity [7]: inactive
Activity [8]: inactive
Activity [10]: inactive
Activity [11]: inactive
Activity [12]: inactive
Structure (SMILES): O=CN1CC/C(=C/c2ccc3c(c2)OCO3)C1=O
inhibition (NCI-H526): inactive
inhibition (SK-BR-3): inactive
Activity [6]: inactive
Activity [9]: inactive
